# Assay results taken from ChEMBL document CHEMBL4765366, “Targeting fungal virulence factor by small molecules: Structure-based discovery of novel secreted aspartic protease 2 (SAP2) inhibitors” (Eur J Med Chem, 2020).
# The source made the active and inactive calls. The calls are words filed in the database; no cut-off is given here.
# What was measured:
# [1] = Inhibition of recombinant Candida albicans SAP2 using Dabcyl-Arg-Lys-Pro-Ala-Leu-Phe-Phe-Arg-Leu-Glu (EDANS)-Arg-OH as substrate incubated for 30 mins followed by substrate addition and measured after 30 mins by spectrophotometry
# Candida albicans [2] = experiment: Inhibition of recombinant Candida albicans SAP2 at 100 uM using Dabcyl-Arg-Lys-Pro-Ala-Leu-Phe-Phe-Arg-Leu-Glu (EDANS)-Arg-OH as substrate incubated for 30 mins followed by substrate addition and measured after 30 mins by spectrophotometry relative to control; conditions: time 60.0 min
# Outline: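 FRET assay with purified expressed C. albicans SAP2 in 50 mM sodium citrate, 50 mM NaCl, pH 4.5. Compound (diluted in DMSO) was preincubated with enzyme 30 min before adding the Dabcyl/EDANS peptide substrate (18.75 μM solution in DMSO). Reaction ran 30 min at 30 °C, then fluorescence was read at ex 340, em 485 nm. Pepstatin A was the positive control.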
# Candida albicans [3] = experiment: Downregulation of SAP2 in azole resistant Candida albicans 0304103 at 64 ug/ml by qRT-PCR analysis; type: functional; conditions: dose 64.0 µg/ml
# Candida albicans [4] = experiment: Antibiofilm activity against azole resistant Candida albicans 0304103 assessed as inhibition of biofilm formation incubated for 24 hrs by XTT-dye based assay; type: functional, organism-based; conditions: dose 4-64 µg/ml
# Outline: (§1)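 Cell suspensions (1.0 × 10^5 CFU/mL) were adhered for 90 min at 37°C, then rinsed three times with PBS. Compounds were added at a range of concentrations from 2 mg/mL DMSO stocks, with fluconazole as the positive control. Plates were cultured 24 h at 37°C, and biofilm was measured semi-quantitatively by XTT reduction.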
# Candida tropicalis [5] = experiment: Antibiofilm activity against azole resistant Candida tropicalis 10186 assessed as inhibition of biofilm formation at 64 ug/ml incubated for 24 hrs by XTT-dye based assay relative to control; type: functional; outline: as §1
# Candida tropicalis [6] = experiment: Antibiofilm activity against azole resistant Candida tropicalis 10186 assessed as inhibition of biofilm formation incubated for 24 hrs by XTT-dye based assay; type: functional, organism-based; conditions: dose 4-64 µg/ml; outline: as §1
# Candida albicans [7] = experiment: Antifungal activity against azole resistant Candida albicans 0304103 infected in ICR mouse assessed as reduction in fungal burden in kidney at 10 mg/kg, ip administered for 4 days; type: functional, organism-based; conditions: time 4.0 day
# Outline: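 Female ICR mice (20–25 g) were immunosuppressed with cyclophosphamide, 100 mg/kg ip in saline. After 24 h they were infected iv with 0.2 mL of 1×10^5 CFU/mL cells. Starting 24 h after infection, mice (4 per group) received the drug ip once daily for four days; controls received saline or fluconazole 10 mg/kg. Kidneys were homogenized and plated on YPD at 30°C for log10 CFU.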
# Candida albicans [8] = experiment: Antibiofilm activity against azole resistant Candida albicans 0304103 assessed as inhibition of biofilm formation at 64 ug/ml incubated for 24 hrs by XTT-dye based assay relative to control; type: functional; outline: as §1
SMILES,IC50 [1],inhibition (Candida albicans [2]),further results
O=C(O)COc1ccc(/C=C2\C(=O)N(c3cccc(Cl)c3)N=C2c2ccccc2)cc1,26.4 µM,90%,–
O=C1/C(=C\c2ccc(Br)cc2)C(c2ccccc2)=NN1c1ccccc1,–,10%,–
Cc1ccc(N2N=C(c3ccccc3)/C(=C/c3ccc(OCC(=O)O)cc3OCC(=O)O)C2=O)cc1,13.5 µM,99%,–
CN(C)c1ccc(/C=C2\C(=O)N(c3ccccc3)N=C2c2ccccc2)cc1,–,11%,–
Cc1ccc(-c2ccc3c(c2)N(Cc2ccc(C(F)(F)F)cc2)C(=O)/C3=C/c2ccc(OCC(=O)O)cc2OCC(=O)O)cc1,–,100%,Activity (Candida albicans [3]): Active; inhibition (Candida albicans [4]): Dose-dependent effect; inhibition at 64 µg/mL (Candida tropicalis [5]): > 50%; inhibition (Candida tropicalis [6]): Dose-dependent effect
O=C(O)COc1ccc(/C=C2\C(=O)N(c3ccc(Cl)cc3)N=C2c2ccccc2)c(OCC(=O)O)c1,10.8 µM,99%,–
Cc1ccc(N2N=C(c3ccccc3)/C(=C/c3ccc(OCC(=O)O)cc3)C2=O)cc1,21.6 µM,93%,–
CCc1ccc(/C=C2\C(=O)N(c3ccccc3)N=C2c2ccccc2)cc1,–,7%,–
O=C(O)COc1ccc(/C=C2\C(=O)N(c3ccccc3)N=C2c2ccccc2)c(OCC(=O)O)c1,10.1 µM,99%,–
O=C(O)COc1ccc(/C=C2\C(=O)N(c3ccccc3)N=C2c2ccccc2)cc1,18.2 µM,94%,–
Cc1ccc(N2N=C(c3ccccc3)/C(=C/c3ccccc3OCC(=O)O)C2=O)cc1,72.3 µM,63%,–
O=C(O)COc1ccc(/C=C2\C(=O)N(c3ccc(Cl)cc3)N=C2c2ccccc2)cc1,13 µM,96%,–
CC(C)CC(=O)N[C@H](C(=O)N[C@H](C(=O)N[C@@H](CC(C)C)[C@@H](O)CC(=O)N[C@@H](C)C(=O)N[C@@H](CC(C)C)[C@@H](O)CC(=O)O)C(C)C)C(C)C [PEPSTATIN],0.022 µM,100%,–
COc1ccc(CN2C(=O)/C(=C/c3ccc(OCC(=O)O)cc3OCC(=O)O)c3ccc(-c4ccc(C)cc4)cc32)cc1,–,29%,–
O=C(O)COc1ccccc1/C=C1\C(=O)N(c2cccc(Cl)c2)N=C1c1ccccc1,55.5 µM,70%,–
O=C1/C(=C\c2ccc(O)cc2)C(c2ccccc2)=NN1c1ccccc1,–,12%,–
CC(=O)c1ccc(CN2C(=O)/C(=C/c3ccc(OCC(=O)O)cc3OCC(=O)O)c3ccc(-c4ccc(C)cc4)cc32)cc1,–,90%,Activity (Candida albicans [3]): Active
Cc1ccc(-c2ccc3c(c2)N(Cc2ccc(S(C)(=O)=O)cc2)C(=O)/C3=C/c2ccc(OCC(=O)O)cc2OCC(=O)O)cc1,–,100%,inhibition (Candida albicans [4]): Dose-dependent effect; inhibition (Candida tropicalis [6]): Dose-dependent effect
O=C(O)COc1ccccc1/C=C1\C(=O)N(c2ccc(Cl)cc2)N=C1c1ccccc1,75.2 µM,60%,–
O=C(O)COc1ccc(/C=C2\C(=O)N(c3ccc(Cl)cc3)N=C2c2ccccc2)cc1OCC(=O)O,46.9 µM,70%,–
OC(Cn1cncn1)(Cn1cncn1)c1ccc(F)cc1F,–,–,Activity (Candida albicans [7]): Active
O=C(O)COc1ccccc1/C=C1\C(=O)N(c2ccc(F)cc2)N=C1c1ccccc1,–,46%,–

SMILES,IC50 [1],inhibition (Candida albicans [2]),further results
COc1ccc(N2N=C(c3ccccc3)/C(=C/c3ccc(OCC(=O)O)c(OCC(=O)O)c3)C2=O)cc1,21.5 µM,88%,–
O=C(O)COc1ccc(/C=C2\C(=O)N(c3cccc(Cl)c3)N=C2c2ccccc2)c(OCC(=O)O)c1,11.5 µM,99%,–
Cc1ccc(N2N=C(c3ccccc3)/C(=C/c3ccc(OCC(=O)O)c(OCC(=O)O)c3)C2=O)cc1,22.3 µM,85%,–
O=C(O)COc1ccccc1/C=C1\C(=O)N(c2ccccc2)N=C1c1ccccc1,62.1 µM,68%,–
Cc1ccc(CN2C(=O)/C(=C\c3ccc(OCC(=O)O)cc3OCC(=O)O)N(Cc3ccc(C)cc3)C2=O)cc1,23.8 µM,91%,–
O=C(O)COc1ccc(/C=C2\C(=O)N(c3ccc(F)cc3F)N=C2c2ccccc2)c(OCC(=O)O)c1,32.7 µM,86%,–
COc1ccc(N2N=C(c3ccccc3)/C(=C/c3ccc(OCC(=O)O)cc3OCC(=O)O)C2=O)cc1,15.7 µM,94%,–
CCn1cc(/C=C(\NC(=O)c2ccccc2OC)C(=O)NCCO)c2ccccc21,46.1 µM,–,–
Cc1ccc(-c2ccc3c(c2)N(Cc2ccc(C#N)cc2)C(=O)/C3=C/c2ccc(OCC(=O)O)cc2OCC(=O)O)cc1,–,100%,Activity (Candida albicans [3]): Active; inhibition (Candida albicans [4]): Dose-dependent effect; inhibition (Candida tropicalis [6]): Dose-dependent effect; inhibition at 64 µg/mL (Candida albicans [8]): > 50%
COc1ccc(N2N=C(c3ccccc3)/C(=C/c3ccc(OCC(=O)O)cc3)C2=O)cc1,20.4 µM,95%,–
O=C(O)COc1ccc(/C=C2\C(=O)N(c3ccc(F)cc3)N=C2c2ccccc2)cc1,39.6 µM,71%,–
Cc1ccc(-c2ccc3c(c2)N(Cc2ccc(F)cc2)C(=O)/C3=C/c2ccc(OCC(=O)O)cc2OCC(=O)O)cc1,–,58%,–
COc1ccc(N2N=C(c3ccccc3)/C(=C/c3ccccc3OCC(=O)O)C2=O)cc1,70.7 µM,64%,–
O=C(O)COc1ccc(/C=C2\C(=O)N(c3ccc(F)cc3)N=C2c2ccccc2)cc1OCC(=O)O,33.7 µM,83%,–
O=C(O)COc1ccc(/C=C2\C(=O)N(c3ccc(F)cc3)N=C2c2ccccc2)c(OCC(=O)O)c1,17.9 µM,93%,–
COc1cc([C@H]2C(C(=O)c3ccc([N+](=O)[O-])cc3)=C(O)C(=O)N2CCCCCC(=O)O)ccc1O,64 µM,–,–
CCOc1ccc(/C=C2\C(=O)N(c3ccccc3)N=C2c2ccccc2)cc1,–,5%,–
O=C(O)COc1ccc(/C=C2\C(=O)N(c3ccccc3)N=C2c2ccccc2)cc1OCC(=O)O,18.5 µM,86%,–
Cc1ccc(CN2C(=O)C(=Cc3ccc(OCC(=O)O)cc3OCC(=O)O)C(=O)N2Cc2ccc(C)cc2)cc1,17.4 µM,94%,–
O=C(O)COc1ccc(/C=C2\C(=O)N(c3cccc(Cl)c3)N=C2c2ccccc2)cc1OCC(=O)O,22.7 µM,82%,–
Cc1ccc(-c2ccc3c(c2)N(Cc2ccc(Cl)cc2)C(=O)/C3=C/c2ccc(OCC(=O)O)cc2OCC(=O)O)cc1,–,100%,Activity (Candida albicans [3]): Active; inhibition (Candida albicans [4]): Dose-dependent effect; inhibition at 64 µg/mL (Candida tropicalis [5]): > 50%; inhibition (Candida tropicalis [6]): Dose-dependent effect; inhibition at 64 µg/mL (Candida albicans [8]): > 50%
